Experimental data reported in ChEMBL document CHEMBL3797115, “Design and synthesis of peptide conjugates of phosphoramide mustard as prodrugs activated by prostate-specific antigen” (Bioorg Med Chem, 2016).
Starred links: 1 amine or outer side, 2 acyl side, 3 side chain; linkers in the order of their positions; H or OH if unused. Non-standard residues stand in square brackets, D forms with d. Residues, ends and D or L forms follow the SMILES beside them. *: point of attachment. X1 = NP(=O)(OCc1c(F)c(F)c(N*)c(F)c1F)N(CCCl)CCCl; X3 = NP(=O)(OCc1c(F)cc(N*)cc1F)N(CCCl)CCCl; X2 = NP(=O)(OCc1ccc(N*)c(F)c1)N(CCCl)CCCl; X5 = NP(=O)(OCc1ccc(N*)cc1F)N(CCCl)CCCl; X4 = NP(=O)(OCc1ccc(N*)cc1)N(CCCl)CCCl; Glutaryl = O=C(CCCC(=O)[*:2])[*:1]; Hyp = O=C(O)[C@@H]1C[C@@H](O)CN1; Chg = N[C@H](C(=O)O)C1CCCCC1

Experiments:
[1] = target: T1, Prostate-specific antigen (Homo sapiens, UniProt P07288); assay: Prodrug activation assessed as prostate specific antigen (unknown origin)-mediated drug metabolism in Tris/HCl buffer pH 8 at 0.16 mM by HPLC analysis; type: ADME; details: pH 8, 160 µM, TDE = time-dependent effect
T1 sequence (P07288 whole entry): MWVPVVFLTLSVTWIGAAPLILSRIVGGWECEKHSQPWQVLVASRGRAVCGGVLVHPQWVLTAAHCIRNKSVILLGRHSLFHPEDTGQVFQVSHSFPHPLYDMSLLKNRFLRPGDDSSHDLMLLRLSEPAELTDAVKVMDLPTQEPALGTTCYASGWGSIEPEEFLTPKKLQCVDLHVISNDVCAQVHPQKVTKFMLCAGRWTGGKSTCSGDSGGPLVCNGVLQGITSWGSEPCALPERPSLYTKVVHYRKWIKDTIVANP
Summary of the method: (§1)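 Purified PSA with substrate at 1:100 enzyme/substrate molar ratio, 37 °C, Tris/HCl pH 8.0 with 10 mM CaCl2 and 0.1% Tween-20. Substrate stocks 10 mM in DMSO. Aliquots taken at intervals, quenched with 20% acetonitrile, frozen, then analysed by HPLC for substrate loss. Cleavage site after Gln confirmed by LC/MS.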

[2] = Half life in Tris buffer pH 8 at 100 uM by HPLC analysis; type: ADME
Summary of the method: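 Conjugate at 100 µM incubated at 37 °C in 50 mM Tris/HCl pH 8.0 with 10 mM CaCl2 and 0.1% Tween-20, without enzyme. Loss of conjugate followed over time by HPLC to give half-life.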

[3] = target: T1, Prostate-specific antigen; assay: Prodrug activation assessed as prostate specific antigen (unknown origin)-mediated drug metabolism in Tris/HCl buffer pH 8 at 100 uM measured as half life by HPLC analysis; type: ADME; details: pH 8, 100 µM; summary of the method: as §1
[4] = Antiproliferative activity against human DU145 cells after 72 hrs by MTT assay; type: functional, cell-based; details: DU-145, 72 h
Summary of the method: (§2)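 LNCaP (PSA-producing) and DU145 (non-PSA) cells grown in RPMI 1640 with 10% FBS; 7500 LNCaP or 500 DU145 cells/well, grown 48 h. Medium then switched to serum-free RPMI with 2% TCM, no phenol red. Conjugates 0.01–100 µM for 72 h; medium alone as negative control. MTT 4 h at 37 °C, read at 570 nm; IC50 interpolated from percent of control growth.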

LNCaP = assay: Antiproliferative activity against human LNCAP cells expressing prostate specific antigen after 72 hrs by MTT assay; type: functional, cell-based; summary of the method: as §2
[5] = target: T1, Prostate-specific antigen; assay: Prodrug activation assessed as prostate specific antigen (unknown origin)-mediated drug metabolism in Tris/HCl buffer at pH 8 measured after 2 hrs by HPLC analysis; type: ADME; details: pH 8, 2 h; summary of the method: as §1

| SMILES | Drug metabolism [1] | half-life at 100 µM [2] [h] | t1/2 [3] [h] | IC50 [4] [µM] | IC50 (LNCaP) [µM] | Drug metabolism [5] |
| --- | --- | --- | --- | --- | --- | --- |
| C[C@H](NC(=O)[C@@H]1C[C@@H](O)CN1C(=O)CCCC(=O)O)C(=O)N[C@@H](CO)C(=O)N[C@H](C(=O)N[C@@H](CCC(N)=O)C(=O)Nc1c(F)c(F)c(COP(N)(=O)N(CCCl)CCCl)c(F)c1F)C1CCCCC1 (some centres undefined) (Glutaryl-[Hyp]AS[Chg]Q-X1) | tde | 178 | 1.1 | > 100 | > 100 | – |
| C[C@H](NC(=O)[C@@H]1C[C@@H](O)CN1C(=O)CCCC(=O)O)C(=O)N[C@@H](CO)C(=O)N[C@H](C(=O)N[C@@H](CCC(N)=O)C(=O)Nc1ccc(COP(N)(=O)N(CCCl)CCCl)cc1F)C1CCCCC1 (some centres undefined) (Glutaryl-[Hyp]AS[Chg]Q-X2) | tde | 465 | 0.65 | > 100 | 29 | – |
| C[C@H](NC(=O)[C@@H]1C[C@@H](O)CN1C(=O)CCCC(=O)O)C(=O)N[C@@H](CO)C(=O)N[C@H](C(=O)N[C@@H](CCC(N)=O)C(=O)Nc1cc(F)c(COP(N)(=O)N(CCCl)CCCl)c(F)c1)C1CCCCC1 (some centres undefined) (Glutaryl-[Hyp]AS[Chg]Q-X3) | tde | 131 | 1.7 | > 100 | 20 | – |
| C[C@H](NC(=O)[C@@H]1C[C@@H](O)CN1C(=O)CCCC(=O)O)C(=O)N[C@@H](CO)C(=O)N[C@H](C(=O)N[C@@H](CCC(N)=O)C(=O)Nc1ccc(COP(N)(=O)N(CCCl)CCCl)cc1)C1CCCCC1 (some centres undefined) (Glutaryl-[Hyp]AS[Chg]Q-X4) | tde | 46 | 2.1 | 35 | 11 | – |
| C[C@H](NC(=O)[C@@H]1C[C@@H](O)CN1C(=O)CCCC(=O)O)C(=O)N[C@@H](CO)C(=O)N[C@H](C(=O)N[C@@H](CCC(N)=O)C(=O)Nc1ccc(COP(N)(=O)N(CCCl)CCCl)c(F)c1)C1CCCCC1 (some centres undefined) (Glutaryl-[Hyp]AS[Chg]Q-X5) | tde | 105 | 0.93 | > 100 | 5.3 | – |
| COc1cccc2c1C(=O)c1c(O)c3c(c(O)c1C2=O)C[C@](O)(C(=O)CO)C[C@H]3O[C@@H]1C[C@@H](NC(=O)[C@@H](CC(C)C)NC(=O)[C@@H](CO)NC(=O)[C@@H](CCC(N)=O)NC(=O)[C@H](NC(=O)[C@@H](CO)NC(=O)[C@@H](C)NC(=O)[C@@H]2C[C@@H](O)CN2C(=O)CCCC(=O)O)C2CCCCC2)[C@@H](O)[C@@H](C)O1 (stereo in doubt) | – | – | 0.6 | > 100 | 1.1 | metabolite_detected |
